{"source": "ChEMBL document CHEMBL1131769", "about": "“Orally bioavailable nonpeptide vitronectin receptor antagonists with efficacy in an osteoporosis model” (Bioorg Med Chem Lett, 1999)", "key": {"Integrin alpha-V/beta-3 [1]": {"biological_target": "T1, Integrin alpha-V/beta-3 (Homo sapiens, UniProt P05106+P06756)", "T1 sequence (P05106 27-788 limits assumed)": "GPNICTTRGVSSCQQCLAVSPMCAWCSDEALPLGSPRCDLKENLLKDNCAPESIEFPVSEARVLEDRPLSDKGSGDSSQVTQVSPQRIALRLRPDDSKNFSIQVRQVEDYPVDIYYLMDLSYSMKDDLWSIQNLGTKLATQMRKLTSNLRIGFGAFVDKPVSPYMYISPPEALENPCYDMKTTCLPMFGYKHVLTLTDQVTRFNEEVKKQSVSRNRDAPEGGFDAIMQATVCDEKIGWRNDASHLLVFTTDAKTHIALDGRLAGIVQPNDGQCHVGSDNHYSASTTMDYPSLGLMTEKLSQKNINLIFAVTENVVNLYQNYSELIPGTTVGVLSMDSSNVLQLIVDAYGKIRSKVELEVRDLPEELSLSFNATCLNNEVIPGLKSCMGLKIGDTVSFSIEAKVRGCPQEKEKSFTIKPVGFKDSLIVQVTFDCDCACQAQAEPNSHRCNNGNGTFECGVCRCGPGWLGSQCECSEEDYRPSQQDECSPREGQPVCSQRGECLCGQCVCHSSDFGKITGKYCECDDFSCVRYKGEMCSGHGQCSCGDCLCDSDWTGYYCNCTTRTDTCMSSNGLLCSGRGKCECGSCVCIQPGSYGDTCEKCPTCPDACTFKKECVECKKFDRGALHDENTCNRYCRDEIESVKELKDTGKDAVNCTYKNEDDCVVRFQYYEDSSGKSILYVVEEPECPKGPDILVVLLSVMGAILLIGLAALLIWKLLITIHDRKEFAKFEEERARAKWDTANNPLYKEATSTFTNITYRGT", "T1 sequence (P06756 31-889 limits assumed)": "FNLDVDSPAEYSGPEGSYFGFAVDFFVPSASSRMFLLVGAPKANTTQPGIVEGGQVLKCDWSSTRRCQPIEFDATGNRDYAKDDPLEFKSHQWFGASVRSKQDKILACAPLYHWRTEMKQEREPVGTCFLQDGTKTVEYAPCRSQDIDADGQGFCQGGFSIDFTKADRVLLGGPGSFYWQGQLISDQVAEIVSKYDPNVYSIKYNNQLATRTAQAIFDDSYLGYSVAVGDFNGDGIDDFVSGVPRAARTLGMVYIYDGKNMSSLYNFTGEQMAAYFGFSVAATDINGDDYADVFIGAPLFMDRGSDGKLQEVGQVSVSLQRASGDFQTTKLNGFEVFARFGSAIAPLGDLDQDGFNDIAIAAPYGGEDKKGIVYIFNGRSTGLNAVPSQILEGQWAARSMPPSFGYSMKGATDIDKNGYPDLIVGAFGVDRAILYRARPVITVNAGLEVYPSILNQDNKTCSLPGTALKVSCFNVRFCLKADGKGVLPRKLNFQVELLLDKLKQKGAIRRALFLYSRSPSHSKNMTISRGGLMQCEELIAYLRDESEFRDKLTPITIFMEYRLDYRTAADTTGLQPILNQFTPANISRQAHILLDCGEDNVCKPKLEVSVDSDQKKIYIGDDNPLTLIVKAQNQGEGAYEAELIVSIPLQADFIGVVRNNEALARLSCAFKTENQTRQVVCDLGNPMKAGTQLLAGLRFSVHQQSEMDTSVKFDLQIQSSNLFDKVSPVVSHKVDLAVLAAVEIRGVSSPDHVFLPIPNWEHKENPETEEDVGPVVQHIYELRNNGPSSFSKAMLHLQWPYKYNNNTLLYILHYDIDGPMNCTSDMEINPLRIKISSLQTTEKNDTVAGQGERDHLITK", "T1 sequence (P06756 891-1048 limits assumed)": "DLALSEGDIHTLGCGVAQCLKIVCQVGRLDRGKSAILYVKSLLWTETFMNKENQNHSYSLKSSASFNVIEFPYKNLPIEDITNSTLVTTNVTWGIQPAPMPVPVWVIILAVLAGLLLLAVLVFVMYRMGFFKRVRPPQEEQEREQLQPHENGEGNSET", "test": "Inhibition of HEK 293 cell adhesion to vitronectin by alpha V beta 3", "format": "cell-based, HEK293", "in_short": "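Cell-based αvβ3 affinity. HEK 293 cells transfected with human αvβ3 were tested for inhibition of adhesion of purified human vitronectin. IC50 is the mean of two experiments run in triplicate with an internal standard.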"}, "[2]": {"biological_target": "Integrin alpha-IIb/beta-3 (Homo sapiens, UniProt P05106+P08514)", "sequence (P05106 27-788 limits assumed)": "as the sequence (P05106 27-788 limits assumed) above", "sequence (P08514 32-887 limits assumed)": "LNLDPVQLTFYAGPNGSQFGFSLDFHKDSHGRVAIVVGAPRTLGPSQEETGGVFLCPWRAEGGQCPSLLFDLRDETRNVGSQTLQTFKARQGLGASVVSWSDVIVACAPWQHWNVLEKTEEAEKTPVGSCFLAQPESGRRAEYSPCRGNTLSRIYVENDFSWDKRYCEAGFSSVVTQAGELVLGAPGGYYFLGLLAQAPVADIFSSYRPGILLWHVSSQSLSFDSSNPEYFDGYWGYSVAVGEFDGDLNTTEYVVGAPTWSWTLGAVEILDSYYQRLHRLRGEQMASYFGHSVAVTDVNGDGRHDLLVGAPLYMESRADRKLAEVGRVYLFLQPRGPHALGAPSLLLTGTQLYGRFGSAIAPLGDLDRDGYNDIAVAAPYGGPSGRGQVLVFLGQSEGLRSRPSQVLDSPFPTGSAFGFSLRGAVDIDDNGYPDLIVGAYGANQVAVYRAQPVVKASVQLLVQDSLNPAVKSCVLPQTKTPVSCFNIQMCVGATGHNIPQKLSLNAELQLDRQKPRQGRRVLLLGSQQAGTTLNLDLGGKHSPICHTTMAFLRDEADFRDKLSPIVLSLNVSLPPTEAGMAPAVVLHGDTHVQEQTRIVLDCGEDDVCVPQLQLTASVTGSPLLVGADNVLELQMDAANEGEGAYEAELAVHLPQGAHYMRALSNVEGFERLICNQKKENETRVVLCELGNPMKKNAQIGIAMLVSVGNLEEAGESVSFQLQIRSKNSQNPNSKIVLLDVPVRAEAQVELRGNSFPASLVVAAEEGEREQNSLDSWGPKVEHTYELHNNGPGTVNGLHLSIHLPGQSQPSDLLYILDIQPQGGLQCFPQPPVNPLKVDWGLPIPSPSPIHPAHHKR", "sequence (P08514 891-1039 limits assumed)": "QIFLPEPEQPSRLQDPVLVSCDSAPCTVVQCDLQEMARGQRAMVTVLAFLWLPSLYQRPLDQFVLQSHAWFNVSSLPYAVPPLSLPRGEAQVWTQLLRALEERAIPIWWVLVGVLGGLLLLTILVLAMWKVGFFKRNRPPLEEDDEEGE", "test": "Binding affinity for alpha IIb beta3 integrin", "format": "protein-complex assay", "in_short": "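Competitive binding to human αIIbβ3, with 3H-SK&F 107260 as the displaced ligand. Ki is the mean of two to three separate experiments.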"}, "Integrin alpha-V/beta-3 [3]": {"biological_target": "T1, Integrin alpha-V/beta-3", "test": "Binding affinity for non-peptide Vitronectin receptor (alpha V beta 3)", "format": "protein-complex assay", "in_short": "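Competitive binding to human αvβ3, with 3H-SK&F 107260 as the displaced radioligand. Ki is the mean of two to three separate experiments.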"}, "[4]": {"test": "Oral bioavailability in rat", "format": "ADME, organism-based", "details": "in vivo", "in_short": "(§1)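 Rat pharmacokinetics from plasma concentration–time data in two to three separate animals, by non-compartmental analysis. Oral bioavailability was taken from dose-normalized i.v. and p.o. AUC values.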"}, "[5]": {"test": "Half-life was determined", "format": "ADME, organism-based", "details": "rat, in vivo", "in_short": "as §1"}, "Rattus norvegicus": {"system": "Rattus norvegicus", "test": "In vivo inhibitory activity against bone resorption of calcium response determined in thyroidparathyroidectomized rat model at 2.53 mg/kg/hr after 6 hr", "format": "functional", "in_short": "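Thyroparathyroidectomized rats received compound by continuous i.v. infusion at 2.53 mg/kg/hr. Inhibition of the calcemic response was read after 6 hr.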"}, "Homo sapiens [6]": {"organism": "Homo sapiens", "test": "In vitro inhibitory activity against human platelet aggregation", "format": "functional", "in_short": "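Inhibition of ADP-induced aggregation in human platelet-rich plasma.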"}, "Homo sapiens [7]": {"organism": "Homo sapiens", "test": "In vitro inhibitory activity determined by human osteoclast resorption assay", "format": "functional"}, "[8]": {"biological_target": "Integrin alpha-5/beta-1 (Homo sapiens)", "test": "Binding affinity for alpha 5 beta 1 receptor"}, "Integrin alpha-V/beta-5": {"biological_target": "Integrin alpha-V/beta-5 (Homo sapiens, UniProt P06756+P18084)", "sequence (P06756 31-889 limits assumed)": "as the sequence (P06756 31-889 limits assumed) above", "sequence (P06756 891-1048 limits assumed)": "as the sequence (P06756 891-1048 limits assumed) above", "sequence (P18084 24-799 limits assumed)": "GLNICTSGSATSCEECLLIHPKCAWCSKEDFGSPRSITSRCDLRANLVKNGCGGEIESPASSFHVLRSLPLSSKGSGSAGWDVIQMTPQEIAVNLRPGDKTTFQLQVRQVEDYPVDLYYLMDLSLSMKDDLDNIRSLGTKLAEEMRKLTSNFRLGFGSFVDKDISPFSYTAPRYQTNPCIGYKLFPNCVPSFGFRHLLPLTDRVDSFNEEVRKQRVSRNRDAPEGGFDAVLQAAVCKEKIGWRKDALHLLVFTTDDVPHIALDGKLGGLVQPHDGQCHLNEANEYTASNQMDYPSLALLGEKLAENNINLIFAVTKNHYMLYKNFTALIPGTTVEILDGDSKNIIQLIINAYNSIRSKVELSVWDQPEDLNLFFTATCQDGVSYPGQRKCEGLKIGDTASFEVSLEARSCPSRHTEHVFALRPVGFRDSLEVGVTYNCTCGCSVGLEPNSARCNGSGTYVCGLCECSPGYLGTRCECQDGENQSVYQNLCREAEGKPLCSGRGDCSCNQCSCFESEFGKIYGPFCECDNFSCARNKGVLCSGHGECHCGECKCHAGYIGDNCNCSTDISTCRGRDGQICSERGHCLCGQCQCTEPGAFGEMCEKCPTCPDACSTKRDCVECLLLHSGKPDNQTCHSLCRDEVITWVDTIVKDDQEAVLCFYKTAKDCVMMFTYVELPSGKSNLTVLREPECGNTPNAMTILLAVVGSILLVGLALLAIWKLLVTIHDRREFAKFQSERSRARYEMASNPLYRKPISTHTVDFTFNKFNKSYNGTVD", "test": "Binding affinity for integrin alpha V beta 5 receptor", "format": "protein-complex assay"}, "[9]": {"test": "Plasma clearance of the compound", "format": "ADME, organism-based", "details": "rat", "in_short": "as §1"}}}
{"smiles": "CN(Cc1nc2ccccc2[nH]1)C(=O)c1ccc2c(c1)Cc1ccccc1C(CC(=O)O)C2", "note": "(stereo not given)", "values": [{"measurement": "IC50", "setting": "Integrin alpha-V/beta-3 [1]", "result": 1800, "unit": "nM"}, {"measurement": "Ki", "setting": "[2]", "result": "> 50000", "unit": "nM"}, {"measurement": "Ki", "setting": "Integrin alpha-V/beta-3 [3]", "result": 23, "unit": "nM"}]}
{"smiles": "O=C(O)C[C@H]1Cc2ccc(OCCCNc3ccccn3)cc2Cc2ccccc21", "values": [{"measurement": "Ki", "setting": "Integrin alpha-V/beta-3 [3]", "result": 550, "unit": "nM"}]}
{"smiles": "O=C(O)CC1Cc2ccc(OCCCNc3ccccn3)cc2Cc2ccccc21", "note": "(stereo not given)", "values": [{"measurement": "IC50", "setting": "Integrin alpha-V/beta-3 [1]", "result": 65, "unit": "nM"}, {"measurement": "Ki", "setting": "[2]", "result": 30000, "unit": "nM"}, {"measurement": "Ki", "setting": "Integrin alpha-V/beta-3 [3]", "result": 8, "unit": "nM"}]}
{"smiles": "CN(Cc1nc2ccccc2[nH]1)C(=O)c1ccc2c(c1)CN(C)C(=O)[C@H](CC(=O)O)N2", "values": [{"measurement": "bioavailability", "setting": "[4]", "result": 3, "unit": "%"}, {"measurement": "half-life", "setting": "[5]", "result": 0.15, "unit": "h"}]}
{"smiles": "O=C(O)C[C@@H]1Cc2ccc(OCCCNc3ccccn3)cc2Cc2ccccc21", "values": [{"measurement": "inhibition in vivo at 2.53 mg/kg/hr", "setting": "Rattus norvegicus", "result": 85, "unit": "%"}, {"measurement": "IC50", "setting": "Homo sapiens [6]", "result": "> 200000", "unit": "nM"}, {"measurement": "bioavailability", "setting": "[4]", "result": 100, "unit": "%"}, {"measurement": "half-life", "setting": "[5]", "result": 3.02, "unit": "h"}, {"measurement": "IC50", "setting": "Integrin alpha-V/beta-3 [1]", "result": 60, "unit": "nM"}, {"measurement": "IC50", "setting": "Homo sapiens [7]", "result": 48, "unit": "nM"}, {"measurement": "Ki", "setting": "[8]", "result": 18000, "unit": "nM"}, {"measurement": "Ki", "setting": "Integrin alpha-V/beta-5", "result": 1.3, "unit": "nM"}, {"measurement": "Ki", "setting": "[2]", "result": 9000, "unit": "nM"}, {"measurement": "Ki", "setting": "Integrin alpha-V/beta-3 [3]", "result": 4, "unit": "nM"}, {"measurement": "clearance", "setting": "[9]", "result": 3, "unit": "mL/min/kg"}]}
